{"source": "ChEMBL document CHEMBL4680306", "about": "“The 3-D conformational shape of N-naphthyl-cyclopenta[d]pyrimidines affects their potency as microtubule targeting agents and their antitumor activity” (Bioorg Med Chem, 2021)", "key": {"HCT-15": {"tested_on": "HCT-15", "experiment": "Cytotoxicity against human HCT-15 cells assessed as inhibition of cell growth measured after 48 hrs by SRB assay", "format": "functional"}, "HCC 2998": {"tested_on": "HCC 2998", "experiment": "Cytotoxicity against human HCC 2998 cells assessed as inhibition of cell growth measured after 48 hrs by SRB assay", "format": "functional"}, "U-251 [1]": {"tested_on": "U-251", "experiment": "Cytotoxicity against human U-251 cells assessed as inhibition of cell growth measured after 48 hrs by SRB assay", "format": "functional"}, "A549": {"tested_on": "A549", "experiment": "Cytotoxicity against human A549 cells assessed as inhibition of cell growth measured after 48 hrs by SRB assay", "format": "functional"}, "TK-10": {"tested_on": "TK-10", "experiment": "Cytotoxicity against human TK-10 cells assessed as inhibition of cell growth measured after 48 hrs by SRB assay", "format": "functional"}, "[2]": {"experiment": "Induction of microtubule depolymerisation in rat A-10 cell line measured after 18 hrs by indirect immunofluorescence method", "settings": "a10", "how_it_was_run": "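Rat A-10 cells, chosen because they arrest in interphase without significant mitotic accumulation, were exposed to compounds for 18 h. Cellular microtubules were then visualized by indirect immunofluorescence. EC50 values come from at least three independent experiments.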"}, "CAKI-1": {"tested_on": "CAKI-1", "experiment": "Cytotoxicity against human CAKI-1 cells assessed as inhibition of cell growth measured after 48 hrs by SRB assay", "format": "functional"}, "SN12C": {"tested_on": "SN12C", "experiment": "Cytotoxicity against human SN12C cells assessed as inhibition of cell growth measured after 48 hrs by SRB assay", "format": "functional"}, "COLO 205": {"tested_on": "COLO 205", "experiment": "Cytotoxicity against human COLO 205 cells assessed as inhibition of cell growth measured after 48 hrs by SRB assay", "format": "functional"}, "HL-60(TB)": {"tested_on": "HL-60(TB)", "experiment": "Cytotoxicity against human HL-60(TB) cells assessed as inhibition of cell growth measured after 48 hrs by SRB assay", "format": "functional"}, "LOX IMVI": {"tested_on": "LOX IMVI", "experiment": "Cytotoxicity against human LOX IMVI cells assessed as inhibition of cell growth measured after 48 hrs by SRB assay", "format": "functional"}, "SK-OV-3 [3]": {"tested_on": "SK-OV-3", "experiment": "Antiproliferative activity against human SK-OV-3 cells assessed as decrease in cell growth measured after 48 hrs by SRB method", "format": "functional, cell-based", "settings": "SK-OV-3, 48 h"}, "HT-29": {"tested_on": "HT-29", "experiment": "Cytotoxicity against human HT-29 cells assessed as inhibition of cell growth measured after 48 hrs by SRB assay", "format": "functional"}, "OVCAR-5": {"tested_on": "OVCAR-5", "experiment": "Cytotoxicity against human OVCAR-5 cells assessed as inhibition of cell growth measured after 48 hrs by SRB assay", "format": "functional"}, "SF-539": {"tested_on": "SF-539", "experiment": "Cytotoxicity against human SF-539 cells assessed as inhibition of cell growth measured after 48 hrs by SRB assay", "format": "functional"}, "Bos taurus [4]": {"organism": "Bos taurus", "experiment": "Inhibition of [3H]colchicine binding to bovine tubulin at 5 uM measured after 10 mins by scintillation counting", "how_it_was_run": "(§1)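 Purified bovine brain tubulin at 1.0 µM was mixed with 5.0 µM [3H]colchicine and inhibitor, plus components that stabilize colchicine binding, in 5% DMSO; tubulin was added last, on ice. Binding ran 10 min at 37 °C and was stopped with ice water. Mixtures were filtered through stacked DEAE-cellulose filters, and bound radiolabel was measured by scintillation counting.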"}, "OVCAR-8": {"tested_on": "OVCAR-8", "experiment": "Cytotoxicity against human OVCAR-8 cells assessed as inhibition of cell growth measured after 48 hrs by SRB assay", "format": "functional"}, "SNB-19": {"tested_on": "SNB-19", "experiment": "Cytotoxicity against human SNB-19 cells assessed as inhibition of cell growth measured after 48 hrs by SRB assay", "format": "functional"}, "OVCAR-4": {"tested_on": "OVCAR-4", "experiment": "Cytotoxicity against human OVCAR-4 cells assessed as inhibition of cell growth measured after 48 hrs by SRB assay", "format": "functional"}, "M14": {"tested_on": "M14", "experiment": "Cytotoxicity against human M14 cells assessed as inhibition of cell growth measured after 48 hrs by SRB assay", "format": "functional"}, "SR": {"tested_on": "SR", "experiment": "Cytotoxicity against human SR cells assessed as inhibition of cell growth measured after 48 hrs by SRB assay", "format": "functional"}, "NCI-H23": {"tested_on": "NCI-H23", "experiment": "Cytotoxicity against human NCI-H23 cells assessed as inhibition of cell growth measured after 48 hrs by SRB assay", "format": "functional"}, "SK-OV-3 [5]": {"tested_on": "SK-OV-3", "experiment": "Cytotoxicity against human SK-OV-3 cells assessed as inhibition of cell growth measured after 48 hrs by SRB assay", "format": "functional"}, "Bos taurus [6]": {"organism": "Bos taurus", "experiment": "Inhibition of [3H]colchicine binding to bovine tubulin at 1 uM measured after 10 mins by scintillation counting", "how_it_was_run": "as §1"}, "[7]": {"experiment": "Antiproliferative activity against human SK-OV-3 MDR-1-6/6 cells expressing Pgp assessed as decrease in cell growth measured after 48 hrs by SRB method", "format": "functional", "settings": "SK-OV-3, 48 h"}, "U-251 [8]": {"tested_on": "U-251", "experiment": "Antitumour activity against human U251 cells xenografted in NCr athymic nude nu/nu mouse assessed as decrease in tumour growth at 17.5 mg/kg twice in a week", "format": "functional, organism-based"}, "IGROV-1": {"tested_on": "IGROV-1", "experiment": "Cytotoxicity against human IGROV-1 cells assessed as inhibition of cell growth measured after 48 hrs by SRB assay", "format": "functional"}}, "note": "pEC50, pIC50: −log10 of the molar value. Active and inactive are the calls of the source. The rule behind the calls is not given here."}
{"molecule": "COc1cccc2cc(N(C)c3nc(C)nc4c3CCC4)ccc12", "values": [{"measurement": "GI50", "setting": "HCT-15", "result": "< 10", "unit": "nM"}, {"measurement": "GI50", "setting": "HCC 2998", "result": "< 10", "unit": "nM"}, {"measurement": "GI50", "setting": "U-251 [1]", "result": "< 10", "unit": "nM"}, {"measurement": "GI50", "setting": "A549", "result": "< 10", "unit": "nM"}, {"measurement": "GI50", "setting": "TK-10", "result": 9320, "unit": "nM"}, {"measurement": "pEC50", "setting": "[2]", "result": 8.35}, {"measurement": "GI50", "setting": "CAKI-1", "result": "< 10", "unit": "nM"}, {"measurement": "GI50", "setting": "SN12C", "result": "< 10", "unit": "nM"}, {"measurement": "GI50", "setting": "COLO 205", "result": "< 10", "unit": "nM"}, {"measurement": "GI50", "setting": "HL-60(TB)", "result": "< 10", "unit": "nM"}, {"measurement": "GI50", "setting": "LOX IMVI", "result": "< 10", "unit": "nM"}, {"measurement": "pIC50", "setting": "SK-OV-3 [3]", "result": 8.57}, {"measurement": "GI50", "setting": "HT-29", "result": "< 10", "unit": "nM"}, {"measurement": "GI50", "setting": "OVCAR-5", "result": "< 10", "unit": "nM"}, {"measurement": "GI50", "setting": "SF-539", "result": "< 10", "unit": "nM"}, {"measurement": "inhibition", "setting": "Bos taurus [4]", "result": 98, "unit": "%"}, {"measurement": "GI50", "setting": "OVCAR-8", "result": "< 10", "unit": "nM"}, {"measurement": "GI50", "setting": "SNB-19", "result": "< 10", "unit": "nM"}, {"measurement": "GI50", "setting": "OVCAR-4", "result": 10.9, "unit": "nM"}, {"measurement": "GI50", "setting": "M14", "result": "< 10", "unit": "nM"}, {"measurement": "GI50", "setting": "SR", "result": "< 10", "unit": "nM"}, {"measurement": "GI50", "setting": "NCI-H23", "result": "< 10", "unit": "nM"}, {"measurement": "GI50", "setting": "SK-OV-3 [5]", "result": "< 10", "unit": "nM"}, {"measurement": "inhibition", "setting": "Bos taurus [6]", "result": 86, "unit": "%"}, {"measurement": "pIC50", "setting": "[7]", "result": 8.24}, {"measurement": "inhibition", "setting": "U-251 [8]", "result": "Active"}, {"measurement": "GI50", "setting": "IGROV-1", "result": "< 10", "unit": "nM"}]}
